Results published in ChEMBL document CHEMBL4196237, “Heterocoumarins Are Selective Carbonic Anhydrase IX and XII Inhibitors with Cytotoxic Effects against Cancer Cells Lines” (ACS Med Chem Lett, 2018).
pKi: −log10 of the molar value. The source made the active and inactive calls. No cut-off for these calls is given here.

How the values were obtained:
Carbonic anhydrase 2 = Carbonic anhydrase 2 (Homo sapiens, UniProt P00918); assay: Inhibition of recombinant human carbonic anhydrase 2 incubated 6 h prior to testing by CO2 hydration based stopped-flow assay
Carbonic anhydrase 9 = Carbonic anhydrase 9 (Homo sapiens, UniProt Q16790); assay: Inhibition of recombinant human carbonic anhydrase 9 incubated 15 mins prior to testing by CO2 hydration based stopped-flow assay
Carbonic anhydrase 1 = Carbonic anhydrase 1 (Homo sapiens, UniProt P00915); assay: Inhibition of recombinant human carbonic anhydrase 1 incubated 6 h prior to testing by CO2 hydration based stopped-flow assay
Carbonic anhydrase 12 [1] = biological target: T1, Carbonic anhydrase 12 (Homo sapiens, UniProt O43570); assay: Inhibition of recombinant human carbonic anhydrase 12 incubated 15 mins prior to testing by CO2 hydration based stopped-flow assay
PC-3 [2] = assay: Cytotoxicity against human PC3 cells assessed as cell viability at 30 uM after 48 hrs under normoxic conditions by MTT assay relative to control; assay type: functional; details: PC-3, 48 h, read-out: Activity
Outline: (§1)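 PC3 human prostate cancer cells incubated 48 h with compound at a range of concentrations, under normoxia or under hypoxia (1% O2). Viability is expressed relative to control, with significance tested against control at p < 0.05, 0.01 and 0.001.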

PC-3 [3] = assay: Cytotoxicity against human PC3 cells assessed as cell viability at 30 uM after 48 hrs under hypoxic conditions by MTT assay relative to control; assay type: functional; details: PC-3, 48 h, read-out: Activity
Outline: as §1

PC-3 [4] = assay: Cytotoxicity against human PC3 cells assessed as cell viability at 100 to 300 uM after 48 hrs under hypoxic conditions by MTT assay relative to control; assay type: functional
Outline: as §1

MDA-MB-231 [5] = assay: Cytotoxicity against human MDA-MB-231 cells assessed as reduction in cell viability at 30 uM after 48 hrs under normoxic conditions by MTT assay relative to control; assay type: functional
MDA-MB-231 [6] = assay: Cytotoxicity against human MDA-MB-231 cells assessed as reduction in cell viability at 300 uM after 48 hrs under hypoxic conditions by MTT assay relative to control; assay type: functional
PC-3 [7] = assay: Cytotoxicity against human PC3 cells assessed as cell viability at higher concentration after 48 hrs under normoxic conditions by MTT assay relative to control; assay type: functional
Outline: as §1

Carbonic anhydrase 12 [8] = biological target: T1, Carbonic anhydrase 12; assay: Inhibition of recombinant human carbonic anhydrase 12 incubated 6 h prior to testing by CO2 hydration based stopped-flow assay
MDA-MB-231 [9] = assay: Cytotoxicity against human MDA-MB-231 cells assessed as reduction in cell viability at 1 to 300 uM after 48 hrs under hypoxic conditions by MTT assay; assay type: functional, cell-based
MDA-MB-231 [10] = assay: Cytotoxicity against human MDA-MB-231 cells assessed as reduction in cell viability at 1 to 300 uM after 48 hrs under normoxic conditions by MTT assay; assay type: functional, cell-based
PC-3 [11] = assay: Cytotoxicity against human PC3 cells assessed as reduction in cell viability at 1 to 300 uM after 48 hrs under hypoxic conditions by MTT assay; assay type: functional, cell-based
Outline: as §1

PC-3 [12] = assay: Cytotoxicity against human PC3 cells assessed as reduction in cell viability at 1 to 300 uM after 48 hrs under normoxic conditions by MTT assay; assay type: functional, cell-based
Outline: as §1

PC-3 [13] = assay: Cytotoxicity against human PC3 cells assessed as cell viability at 300 uM after 48 hrs under normoxic conditions by MTT assay relative to control; assay type: functional; details: PC-3, 48 h, read-out: Activity
Outline: as §1

MDA-MB-231 [14] = assay: Cytotoxicity against human MDA-MB-231 cells assessed as reduction in cell viability at 300 uM after 48 hrs under normoxic conditions by MTT assay relative to control; assay type: functional
PC-3 [15] = assay: Cytotoxicity against human PC3 cells assessed as cell viability at 300 uM after 48 hrs under hypoxic conditions by MTT assay relative to control; assay type: functional; details: PC-3, 48 h, read-out: Activity
Outline: as §1

MDA-MB-231 [16] = assay: Cytotoxicity against human MDA-MB-231 cells assessed as reduction in cell viability at 30 uM after 48 hrs under hypoxic conditions by MTT assay relative to control; assay type: functional

Chain of Carbonic anhydrase 1 (P00915 whole entry): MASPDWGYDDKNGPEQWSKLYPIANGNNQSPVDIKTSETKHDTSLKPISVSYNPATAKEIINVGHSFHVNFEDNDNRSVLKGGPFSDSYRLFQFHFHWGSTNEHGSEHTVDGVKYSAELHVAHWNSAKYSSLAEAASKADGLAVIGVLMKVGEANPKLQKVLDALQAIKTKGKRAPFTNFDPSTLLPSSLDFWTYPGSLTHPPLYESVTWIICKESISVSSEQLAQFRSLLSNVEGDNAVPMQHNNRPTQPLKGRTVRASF
T1 sequence (O43570 whole entry): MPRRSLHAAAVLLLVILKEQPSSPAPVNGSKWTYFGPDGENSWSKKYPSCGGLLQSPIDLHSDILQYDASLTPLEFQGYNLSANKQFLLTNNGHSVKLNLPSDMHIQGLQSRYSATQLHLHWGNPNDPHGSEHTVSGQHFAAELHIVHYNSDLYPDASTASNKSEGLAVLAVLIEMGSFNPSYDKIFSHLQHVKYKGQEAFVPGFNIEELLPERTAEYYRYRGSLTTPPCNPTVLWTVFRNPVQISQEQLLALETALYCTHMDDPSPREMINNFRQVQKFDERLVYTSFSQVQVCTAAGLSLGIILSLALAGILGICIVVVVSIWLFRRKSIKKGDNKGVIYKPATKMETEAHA

Row | SMILES | pKi (Carbonic anhydrase 2) | pKi (Carbonic anhydrase 9) | pKi (Carbonic anhydrase 1) | further results
1 | O=c1ccc2cccc(Br)c2[nH]1 | < 5.00 | 7.63 | < 5.00 | –
2 | Cc1ccc2[nH]c(=O)ccc2c1 | < 5.00 | 6.91 | < 5.00 | –
3 | Cn1c(=[Se])ccc2ccccc21 | < 5.00 | 6.76 | < 5.00 | pKi (Carbonic anhydrase 12 [1]): 7.06
4 | S=c1ccc2ccccc2[se]1 | < 5.00 | 7.40 | < 5.00 | –
5 | O=c1ccc2ccccc2[te]1 | < 5.00 | 7.23 | < 5.00 | viability at 30 µM (PC-3 [2]): 54%; viability at 30 µM (PC-3 [3]): 71%; Activity (PC-3 [4]): 38%; Activity (MDA-MB-231 [5]): 15.9%; pKi (Carbonic anhydrase 12 [1]): 8.09; Activity (MDA-MB-231 [6]): 22%; Activity (PC-3 [7]): 19%
6 | Cc1ccc2[se]c(=O)ccc2c1 | < 5.00 | 7.25 | < 5.00 | pKi (Carbonic anhydrase 12 [1]): 8.12
7 | Cn1c(=O)ccc2ccccc21 | < 5.00 | 7.35 | < 5.00 | pKi (Carbonic anhydrase 12 [8]): 7.08
8 | [Se]=c1ccc2ccccc2[nH]1 | < 5.00 | 7.26 | < 5.00 | Activity (MDA-MB-231 [9]): inactive; Activity (MDA-MB-231 [10]): inactive; Activity (PC-3 [11]): inactive; Activity (PC-3 [12]): inactive
9 | O=c1ccc2ccccc2[se]1 | < 5.00 | 7.58 | < 5.00 | viability at 300 µM (PC-3 [13]): 68%; Activity (MDA-MB-231 [6]): 90%; Activity (MDA-MB-231 [14]): 28%; viability at 300 µM (PC-3 [15]): 68%; Activity (MDA-MB-231 [16]): >50%
10 | Cc1ccc2[se]c(=S)ccc2c1 | < 5.00 | 7.22 | < 5.00 | viability at 30 µM (PC-3 [2]): 51%; viability at 30 µM (PC-3 [3]): 79%; Activity (MDA-MB-231 [9]): inactive; Activity (MDA-MB-231 [5]): 61%
11 | O=c1ccc2cccc(Cl)c2[nH]1 | < 5.00 | 7.64 | < 5.00 | –
12 | Oc1ccc2ccccc2n1 | < 5.00 | – | < 5.00 | –
13 | O=c1ccc2cccc(F)c2[nH]1 | < 5.00 | 7.23 | < 5.00 | –
